# From PubChem BioAssay
# Only some compounds are listed: those with a hit (about 1.8% of all), similar ones and a draw of the others.
# ATG4B inhibitor: inhibitors of human ATG4B cysteine protease. 340,000 tested, 0.51% active. inhibition, % at 8.33 µM. ATG4B cleavage of LC3-PLA2, NBD-HPC fluorescence, 1 h; in the data active = inhibition above about 40%
# AI-2 QS mod: modulators of Vibrio harveyi AI-2 quorum sensing system | Vibrio harveyi JMH597 AI-2 luminescence/OD600 ratio, 9 h; hits give low values; strain lacks LuxN and CqsS sensors; 0 = neutral-control median | activity change, % at 7.5 µM | 300,000 tested, 0.4% active | AID 2094; in the data active = activity change below about -75%, passing the limit was not always enough; inconclusive = no clear call, values can overlap the other calls;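 note: luminescence divided by OD600 gain over 9 h not by final OD600 alone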
# HKDC1 inh: blocks human hexokinase HKDC1 activity | recombinant HKDC1, G6PDH/diaphorase resazurin coupled fluorescence | AID 493160 | inhibition, % at 20 µM | Q2TB90 | 340,000 tested, 0.16% active;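 active = inhibition above about 35% when tested at 20 µM, limit read from the data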;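 note: plate controls were DMSO wells with enzyme for no effect and DMSO wells lacking enzyme for full effect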
#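 Material: recombinant HKDC1 hexokinase; Amount: HKDC1 at 5 µg/mL; Medium: Tris pH 8.0 buffer with MgCl2, Tween-20, BSA, BME; Schedule: 90 min reaction incubation at room temperature, dark; Technique: coupled resazurin fluorescence, excitation 525 nm, emission 613 nm.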
# HDAC3 inhib: inhibitors of human histone deacetylase 3 | recombinant HDAC3, fluorogenic peptide/trypsin coupled, fluorescence | inhibition, % at 8.3 µM | 320,000 tested, 0.15% active | AID 2718; in the data active = inhibition above about 26%, passing the limit was not always enough; inconclusive = no clear call, values can overlap the other calls
# Target sequence (O15379 whole entry, looked up): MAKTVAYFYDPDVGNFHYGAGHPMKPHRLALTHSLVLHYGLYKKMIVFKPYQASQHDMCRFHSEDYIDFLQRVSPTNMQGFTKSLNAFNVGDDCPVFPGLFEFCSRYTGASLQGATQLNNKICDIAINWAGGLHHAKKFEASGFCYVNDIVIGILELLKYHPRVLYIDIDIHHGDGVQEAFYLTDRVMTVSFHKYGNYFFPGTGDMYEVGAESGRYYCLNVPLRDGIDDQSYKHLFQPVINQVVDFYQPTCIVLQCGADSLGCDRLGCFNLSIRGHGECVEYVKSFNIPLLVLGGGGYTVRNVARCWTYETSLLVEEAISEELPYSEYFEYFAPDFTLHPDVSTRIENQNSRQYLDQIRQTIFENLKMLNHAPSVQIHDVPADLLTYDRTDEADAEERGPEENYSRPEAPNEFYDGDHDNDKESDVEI
# A1 inh: inhibitors of the anti-apoptotic protein A1, read as caspase activation; MEF A1-2A-BIM cells, Caspase-Glo 3/7 luminescence, 3 h; percent of clofoctol response, vehicle zero; caspase activation, % (no concentration beside the values); 330,000 tested, 0.066% active;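 active = over half of replicate activation scores above 10%, or exactly half above 10 with the replicate mean above 10; inconclusive = replicate mean below 10 yet half the replicates above 10; inactive = over half of replicates below 10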
# LANA-H2B inh: blocks KSHV LANA binding to histone H2A/H2B | Q9QR71 | cell-free LANA-H2A/H2B peptide, fluorescence polarization | inhibition, % (no concentration beside the values) | 320,000 tested, 0.6% active; in the data active = inhibition mostly above about 10%, no sharp cut-off; inactive = mostly below about 6.7%
# ATG4B conf: ATG4B (human) inhibition, single-dose confirmed; AID 504757; inhibition, % at 8.33 µM; 320 tested, 92% active; ATG4B protease fluorescent substrate cleavage assay; shares compounds with ATG4B inhibitor; in the data active = inhibition above about 39%
# PLA2 ctr: counter-screen for ATG4B inhibitors: human phospholipase A2; inhibition, % at 8.33 µM; 1,600 tested, 66% active; AID 588402; shares compounds with ATG4B inhibitor; purified PLA2, NBD-C6-HPC fluorescence, 45 min; in the data active = inhibition above about 50%
# Numbers without * were called inactive; ? = inconclusive; / = no result shown.
SMILES,ATG4B inhibitor,AI-2 QS mod,HKDC1 inh,HDAC3 inhib,A1 inh,LANA-H2B inh,PLA2 ctr,others
COc1ccccc1NS(=O)(=O)c1cc(NC(=O)c2cccc(S(=O)(=O)N(C)C)c2)ccc1N1CCOCC1,-20.9,/,8.2,/,/,/,/,
Cc1ccc(OCC(=O)O/N=C(\N)c2ccccn2)cc1,-1.6,-3.7,-10.3,-1.5,-2.2,2.2,/,
CC1CC(C)CN(C(=O)c2ccc(S(=O)(=O)N3CC(C)CC(C)C3)cc2)C1 (stereo not given),51.2*,22.7,-6.0,-3.5,0.2,0.7,66.0*,
O=C(Nc1nc2c(cc3c4c(cccc42)CC3)s1)c1ccccc1Cl,42.8*,20.9,0.1,5.8,-1.2,-3.9,45.2,ATG4B conf=60.3*
CN(C(=O)c1ccccc1C(=O)OCC(=O)c1ccc(F)c(F)c1)C1CCCCC1,-4.8,/,8.0,/,/,/,/,
O=C(/C=C/c1ccccc1)NC(NC(=S)Nc1cc(Cl)ccc1Cl)C(Cl)(Cl)Cl (stereo not given),41.7*,30.1,11.6,-10.3,-0.5,2.8,29.5,
NC(=O)C1CCN(c2nc(-c3cccs3)cs2)CC1,45.2*,/,2.2,-2.3,-0.5,4.4,54.0*,
O=C1CCC(=O)N1c1ccc(CSc2nc3ccccc3[nH]2)cc1,6.0,6.1,-1.7,0.9,-0.5,-0.6,/,
COc1ccc(Br)cc1CNC(=O)CN1C(=O)C(c2ccccc2)Oc2cccnc21 (stereo not given),59.0*,-1.9,-0.5,-1.0,1.3,-0.8,66.7*,
CC1(C)Cc2ccccc2C(C(=O)c2ccccc2)=N1,-3.4,8.4,-6.5,-0.5,1.4,-1.9,/,
CCCC1=NN2C(=N)/C(=C\c3cc(C)n(-c4cc(C)cc(C)c4)c3C)C(=O)N=C2S1,58.2*,34.9,19.5,-0.7,0.8,1.7,55.2*,
CCSc1nnc(NC(=O)CSc2nnc(Cc3cccn3C)n2CCc2ccccc2)s1,58.0*,17.3,-7.3,2.2,-0.8,5.8,52.0*,
O=C(N/N=C/c1cnc2ccccc2n1)c1cccc(F)c1,3.8,24.5,3.7,2.5,-3.8,2.2,/,
Cc1cc(C)cc(-n2c(C)cc(/C=C3\C(=N)N4N=C(CC(C)C)SC4=NC3=O)c2C)c1,44.3*,1.8,19.2,-0.8,0.6,16.5,46.7,ATG4B conf=45.9*
N#Cc1ccccc1NC(=O)c1ccc2c(Cl)c3c(nc2c1)CCCC3,47.8*,5.0,-1.3,9.8,-1.2,-5.9,48.8,
CC1/C(=N/O)C(CN(C)C)C2CC1C2(C)C (stereo not given),18.1,12.6,-3.0,5.8,0.2,-0.2,/,
O=c1c2ccccc2c(-c2ccc(O)cc2)nn1-c1cccc(C(F)(F)F)c1,59.5*,7.3,-5.3,14.7,0.8,0.3,72.3*,
Cc1ccccc1NC(=O)c1ccc(N/N=C/c2ccccc2O)c([N+](=O)[O-])c1,-2.9,18.6,-6.1,-8.9,2.2,-5.1,/,
O=C(CCCN1C(=O)/C(=C/c2ccccc2Cl)SC1=S)NNC(=O)c1ccccc1,50.4*,22.2,7.6,-0.3,-4.7,6.7,31.1,ATG4B conf=54.8*
COc1ccc(NC(=O)C(=O)N/N=C(\C)CC(=O)Nc2ccccn2)c(OC)c1,-2.5,25.0,-2.9,1.7,-0.1,2.7,/,
O=C(COc1ccccc1-c1ccccc1)NCc1cccc(Cl)c1,56.1*,8.8,5.0,10.3,-0.2,6.3,44.5,ATG4B conf=57.0*
Cc1ccc(OCc2nnc(SCC(=O)c3ccccc3)n2Cc2ccco2)cc1,59.7*,0.4,-2.2,6.4,-0.7,4.1,62.6*,
CN(Cc1cccc(F)c1)C(=O)CNS(=O)(=O)c1ccc2ccccc2c1,-3.8,12.3,-7.9,0.8,0.2,1.0,/,
Cc1ccc(C2CC(C(F)F)n3ncc(C(=O)Nc4cnn(Cc5ccccc5C)c4)c3N2)cc1 (stereo not given),53.7*,5.1,-3.6,8.6,0.2,1.0,71.3*,
